Experimental data of several laboratories.
Compare with care: the assays were run in different laboratories.
DRD3: D(3) dopamine receptor (DRD3, Homo sapiens, UniProt P35462)
Lyn: Tyrosine-protein kinase Lyn (Lyn, Mus musculus, UniProt P25911)
CA12: Carbonic anhydrase 12 (CA12, Homo sapiens, UniProt O43570)
SLC6A3: Sodium-dependent dopamine transporter (SLC6A3, Homo sapiens, UniProt Q01959)
USP51: Ubiquitin carboxyl-terminal hydrolase 51 (USP51, Homo sapiens, UniProt Q70EK9)
PPARG: Peroxisome proliferator-activated receptor gamma (PPARG, Homo sapiens, UniProt P37231)

Structure (SMILES) | target | test | system | setting | inhibition
NS(=O)(=O)c1ccc(CCNCc2cccc3ccccc23)cc1 | DRD3 | enzyme activity, inhibitor |  | 10 µM | 39.3%
CC(C)(COP(=O)(O)OP(=O)(O)OC[C@H]1O[C@@H](n2cnc3c(N)ncnc32)[C@H](O)[C@@H]1OP(=O)(O)O)[C@@H](O)C(=O)NCCC(=O)NCCS | Histone acetyltransferase KAT2A (KAT2A, Homo sapiens, UniProt Q92830) | enzyme activity, inhibitor, mobility shift |  | 10 µM | 29%
O=C(CN1CCN(c2ccc(F)cc2)CC1)Nc1cc(Cl)cc(Cl)c1 | DRD3 | enzyme activity, inhibitor |  | 10 µM | -6.1%
CNC(=O)c1cc(Oc2ccc(NC(=O)Nc3ccc(Cl)c(C(F)(F)F)c3)cc2)ccn1 | Lyn | enzyme activity, inhibitor |  | 0.3 µM | 37%
CCOC(=O)C1CSc2[nH]c(=O)sc2C1c1cn(-c2ccccc2)nc1-c1ccccc1 (stereo not drawn) | CA12 | enzyme activity, inhibitor, absorbance |  | 1 µM | 46.7%
c1ccc(CCCC2CCN(CCCn3nnnc3C(c3ccccc3)c3ccccc3)CC2)cc1 | SLC6A3 | transporter uptake, inhibitor | HEK293 | 1 µM | 30.4%
CN(C)C1CCN(CC#Cc2nn(C3CCCC3)c3nc(NCc4ccccc4)ncc23)C1 (stereo not drawn) | Calcium/calmodulin-dependent protein kinase type IV (CAMK4, Homo sapiens, UniProt Q16566) | enzyme activity, inhibitor, FRET |  | 10 µM | 23%
CCCOC(=O)c1cc(O)c(O)c(O)c1 | USP51 | enzyme activity, inhibitor |  | 5 µM | 97%
CCOC(=O)C1CSc2[nH]c(=O)sc2C1c1cn(-c2ccccc2)nc1-c1ccc(Br)cc1 (stereo not drawn) | CA12 | enzyme activity, inhibitor, absorbance |  | 100 µM | 92.1%
c1ccc(C2CCN(CCCCn3nnnc3C(c3ccccc3)c3ccccc3)CC2)cc1 | SLC6A3 | transporter uptake, inhibitor | HEK293 | 1 µM | 93.9%
CCOC(=O)C1CSc2[nH]c(=O)sc2C1c1cn(-c2ccccc2)nc1-c1ccc(Cl)cc1 (stereo not drawn) | CA12 | enzyme activity, inhibitor, absorbance |  | 0.1 µM | 46.4%
CCN(c1cc(C#CCN2CCOCC2)cc(C(=O)NCc2c(C)cc(C)[nH]c2=O)c1C)[C@H]1CC[C@H](N(C)CCOC)CC1 | Protein arginine N-methyltransferase 1 (PRMT1, Homo sapiens, UniProt Q99873) | enzyme activity, inhibitor |  | 1 µM | 10%
O=C(CO)[C@@H](O)[C@H](O)[C@H](O)CO | USP51 | enzyme activity, inhibitor |  | 5 µM | 97%
CC(O)c1ccc(-c2ccc(CNCCc3ccc(S(N)(=O)=O)cc3)o2)cc1 (stereo not drawn) | DRD3 | enzyme activity, inhibitor |  | 10 µM | -9.5%
Cc1ccc(Nc2nccc(N(C)c3ccc4c(C)n(C)nc4c3)n2)cc1S(N)(=O)=O | Lyn | enzyme activity, inhibitor |  | 10 µM | 97%
Fc1ccc(C(c2ccc(F)cc2)c2nnnn2CCCCN2CCC(Cc3ccc(Cl)c(Cl)c3)CC2)cc1 | SLC6A3 | transporter uptake, inhibitor | HEK293 | 1 µM | 68.9%
CC(C)c1ccccc1OCCOCC(O)CN1CCN(c2cccc(C(F)(F)F)c2)CC1 (stereo not drawn) | DRD3 | enzyme activity, inhibitor |  | 10 µM | 14.3%
Clc1ccc(C(c2ccccc2)c2nnnn2CCCCN2CCN(CCc3ccccc3)CC2)cc1 (stereo not drawn) | SLC6A3 | transporter uptake, inhibitor | HEK293 | 1 µM | 62.1%
O=C(CCN1CCC(O)(c2ccc(F)cc2)C1)c1ccc2c(c1)OCCO2 (stereo not drawn) | DRD3 | enzyme activity, inhibitor |  | 10 µM | 9%
c1ccc(CCCC2CCN(CCCCn3nnnc3C(c3ccccc3)c3ccccc3)CC2)cc1 | SLC6A3 | transporter uptake, inhibitor | HEK293 | 1 µM | 63%

Structure (SMILES) | target | test | system | setting | inhibition
NS(=O)(=O)c1ccc(CCNCc2ccc(-c3ccccc3F)o2)cc1 | DRD3 | enzyme activity, inhibitor |  | 10 µM | 44.2%
N#CC1CSc2[nH]c(=O)sc2C1c1cn(-c2ccccc2)nc1-c1ccc(Br)cc1 (stereo not drawn) | CA12 | enzyme activity, inhibitor, absorbance |  | 1 µM | 61.5%
COc1ccccc1O | USP51 | enzyme activity, inhibitor |  | 5 µM | 0%
Oc1cccc(Nc2nc(-c3ccc(F)cc3F)cs2)c1 | PPARG | cell-free assay |  | 10 µM | 86.5%
O=c1ccc2cc3ccoc3cc2o1 | USP51 | enzyme activity, inhibitor |  | 5 µM | 0%
Fc1ccc(C(c2ccc(F)cc2)c2nnnn2CCCCN2CCC(CCCc3ccccc3)CC2)cc1 | SLC6A3 | transporter uptake, inhibitor | HEK293 | 1 µM | 53.4%
CCN(CC)CCNC(=O)c1c(C)[nH]c(/C=C2\C(=O)Nc3ccc(F)cc32)c1C | Lyn | enzyme activity, inhibitor |  | 0.3 µM | 40%
O=c1cc(-c2ccccc2)oc2cc(O)c(O)c(O)c12 | USP51 | enzyme activity, inhibitor |  | 5 µM | 95%
O=C(c1ccc(Cl)cc1)N(Cc1ccccc1)C1CCCCC1 | Urotensin-2 receptor (UTS2R, Homo sapiens, UniProt Q9UKP6) | cell-free assay |  | 10 µM | 27.3%
C=CCn1c(SCC(=O)NC2=NN(c3ccccc3)C(=O)C2)nnc1-c1cccs1 | DRD3 | enzyme activity, inhibitor |  | 10 µM | -4.7%
CC(C)=CCC[C@](C)(O)[C@H]1CC[C@]2(C)[C@@H]1[C@H](O)C[C@@H]1[C@@]3(C)CC[C@H](O[C@@H]4O[C@H](CO)[C@@H](O)[C@H](O)[C@H]4O[C@@H]4O[C@H](CO)[C@@H](O)[C@H](O)[C@H]4O)C(C)(C)[C@@H]3CC[C@]12C | USP51 | enzyme activity, inhibitor |  | 5 µM | 0%
COc1cc(NC(C)=O)c(Cl)cc1C(=O)Nc1nccs1 | PPARG | cell-free assay |  | 10 µM | 31.6%
Clc1ccc(C(c2ccccc2)c2nnnn2CCCN2CCC(Cc3ccccc3)CC2)cc1 (stereo not drawn) | SLC6A3 | transporter uptake, inhibitor | HEK293 | 1 µM | 93.8%
O=C1NC(=S)C(=Cc2cn(-c3ccccc3)nc2-c2ccc(Br)cc2)S1 | CA12 | enzyme activity, inhibitor, absorbance |  | 1 µM | 32.3%
CC1CCC(C(C)C)C(O)C1 (racemic) | USP51 | enzyme activity, inhibitor |  | 5 µM | 37%
CCOc1ccc(CNCC(O)c2ccccc2)cc1Br (stereo not drawn) | DRD3 | enzyme activity, inhibitor |  | 10 µM | 11.4%
NC(=O)NC1NC(=O)NC1=O (stereo not drawn) | USP51 | enzyme activity, inhibitor |  | 5 µM | 13%
Clc1ccc(C(c2ccccc2)c2nnnn2CCCCN2CCC(Cc3ccc(Cl)c(Cl)c3)CC2)cc1 (stereo not drawn) | SLC6A3 | transporter uptake, inhibitor | HEK293 | 1 µM | 67.8%
CCOC(=O)C1CSc2[nH]c(=O)sc2C1c1cn(-c2ccccc2)nc1-c1ccc(OC)cc1 (stereo not drawn) | CA12 | enzyme activity, inhibitor, absorbance |  | 10 nM | 17.1%
